Experimental data taken from ChEMBL document CHEMBL4130411, “Arylthiazole antibiotics targeting intracellular methicillin-resistant Staphylococcus aureus (MRSA) that interfere with bacterial cell wall synthesis” (Eur J Med Chem, 2017).
In brackets after ≈: the same amount, converted by molar mass. Activity calls are given as the source filed them. The rule behind the calls is not given here.

What was measured:
Staphylococcus aureus [1] = experiment: Antibacterial activity against methicillin-resistant Staphylococcus aureus USA100 NRS382 after 20 hrs by broth microdilution assay; type: functional; conditions: USA100 NRS382, 20 h
Staphylococcus aureus [2] = experiment: Bactericidal activity against methicillin-resistant Staphylococcus aureus NRS123 (USA400) incubated for 20 hrs followed by replating on tryptic soy agar plates and further incubated for 18 hrs by broth microdilution assay; type: functional
Staphylococcus aureus [3] = experiment: Antibacterial activity against vancomycin-resistant Staphylococcus aureus isolate 10 after 20 hrs by broth microdilution assay; type: functional; conditions: isolate 10, 20 h
Staphylococcus aureus [4] = experiment: Antibacterial activity against methicillin-resistant Staphylococcus aureus USA300 NRS384 after 20 hrs by broth microdilution assay; type: functional; conditions: USA300 NRS384, 20 h
Staphylococcus aureus [5] = experiment: Antibacterial activity against methicillin-resistant Staphylococcus aureus USA200 NRS383 after 20 hrs by broth microdilution assay; type: functional; conditions: USA200 NRS383, 20 h
Staphylococcus aureus [6] = experiment: Bactericidal activity against methicillin-resistant Staphylococcus aureus USA100 NRS382 incubated for 20 hrs followed by replating on tryptic soy agar plates and further incubated for 18 hrs by broth microdilution assay; type: functional
Staphylococcus aureus [7] = experiment: Bactericidal activity against methicillin-resistant Staphylococcus aureus USA200 NRS383 incubated for 20 hrs followed by replating on tryptic soy agar plates and further incubated for 18 hrs by broth microdilution assay; type: functional
Staphylococcus aureus [8] = experiment: Bactericidal activity against vancomycin-resistant Staphylococcus aureus isolate 10 incubated for 20 hrs followed by replating on tryptic soy agar plates and further incubated for 18 hrs by broth microdilution assay; type: functional
In short: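 From MIC wells without visible growth, an aliquot was spotted onto Tryptic soy agar and incubated at 37 °C for at least 18 h; MBC = lowest concentration inhibiting 99.9% of bacterial growth.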

Staphylococcus aureus [9] = experiment: Antibacterial activity against methicillin-resistant Staphylococcus aureus NRS123 (USA400) after 20 hrs by broth microdilution assay; type: functional
Staphylococcus aureus [10] = experiment: Bactericidal activity against methicillin-resistant Staphylococcus aureus USA300 NRS384 incubated for 20 hrs followed by replating on tryptic soy agar plates and further incubated for 18 hrs by broth microdilution assay; type: functional
Staphylococcus aureus [11] = experiment: Antibacterial activity against methicillin-resistant Staphylococcus aureus USA300 NRS384 infected in Caenorhabditis elegans AU37 assessed as reduction in bacterial burden at 20 ug/ml after 18 hrs by microscopic analysis; type: functional
Staphylococcus aureus [12] = experiment: Bactericidal activity against methicillin-resistant Staphylococcus aureus NRS123 (USA400) assessed as time required for complete bacterial elimination after 24 hrs by time-kill assay; type: functional
Staphylococcus aureus [13] = experiment: Inhibition of cell wall synthesis in Staphylococcus aureus RN4220 NRS107 assessed as UDP-N-acetylmuramyl pentapeptide formation at 10 times MIC incubated for 30 mins by HPLC-MS analysis; type: functional, organism-based
Staphylococcus aureus [14] = experiment: Antibacterial activity against vancomycin-resistant Staphylococcus aureus isolate 4 after 20 hrs by broth microdilution assay; type: functional; conditions: isolate 4, 20 h
Staphylococcus aureus [15] = experiment: Antibacterial activity against methicillin-resistant Staphylococcus aureus NRS123 (USA400) infected in mouse J774 cells assessed as reduction in bacterial colony forming units at 16 ug/ml after 24 hrs relative to control; type: functional
In short: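 J774 macrophages in DMEM + 10% FBS, 37 °C, 5% CO2, infected with USA400 at MOI ~100:1; after 1 h, gentamicin (50 µg/mL) wash; agent at 16 µg/mL in triplicate; at time point, gentamicin wash, lysis in 0.1% Triton X-100, serial dilution, TSA plating 18-22 h at 37 °C; % CFU/mL reduction versus untreated; t-test.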

Bacillus subtilis [16] = experiment: Inhibition of cell wall biosynthesis in Bacillus subtilis assessed as induction of formation of misshapen cells at 1.875 ug/ml incubated for 2 hrs by FM-4-64 staining based assay; type: functional, organism-based
In short: (§1)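 B. subtilis grown in LB at 37 °C to OD600 ~0.2, then treated with or without the osmotic stabiliser MSM for 2 h; stained with FM 4-64 (1 µg/mL, membranes), DAPI (1 µg/mL, DNA) and SYTOX Green (1 µg/mL, lysis); imaged by deconvolution fluorescence microscopy.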

Bacillus subtilis [17] = experiment: Inhibition of cell wall biosynthesis in Bacillus subtilis assessed as induction of large bulges formation at 1.875 ug/ml incubated for 2 hrs by FM-4-64 staining based assay; type: functional, organism-based; in short: as §1
Staphylococcus aureus [18] = experiment: Bactericidal activity against Staphylococcus aureus RN4220 NRS107 incubated for 20 hrs followed by replating on tryptic soy agar plates and further incubated for 18 hrs by broth microdilution assay; type: functional
Staphylococcus aureus [19] = experiment: Bactericidal activity against vancomycin-resistant Staphylococcus aureus isolate 4 incubated for 20 hrs followed by replating on tryptic soy agar plates and further incubated for 18 hrs by broth microdilution assay; type: functional
Staphylococcus aureus [20] = experiment: Antibacterial activity against Staphylococcus aureus RN4220 NRS107 after 20 hrs by broth microdilution assay; type: functional; conditions: RN4220 NRS107, 20 h
Bacillus subtilis [21] = experiment: Inhibition of cell wall biosynthesis in Bacillus subtilis assessed as induction of large bulges formation at 37.5 ug/ml incubated for 2 hrs by FM-4-64 staining based assay; type: functional, organism-based
In short: (§2)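 B. subtilis was grown in LB at 37 °C to OD600 ~0.2, then treated for 2 h with or without the osmotic stabiliser MSM. Cells were stained with FM 4-64 (1 µg/mL, membranes), DAPI (1 µg/mL, DNA) and SYTOX Green (1 µg/mL, lysis). Morphology was scored by deconvolution fluorescence microscopy against untreated cells.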

Bacillus subtilis [22] = experiment: Inhibition of cell wall biosynthesis in Bacillus subtilis assessed as induction of formation of misshapen cells at 37.5 ug/ml incubated for 2 hrs by FM-4-64 staining based assay; type: functional, organism-based; in short: as §2
[23] = Half life in human liver microsomes in absence of NADPH by LC-MS/MS analysis; type: ADME, microsome
In short: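 Human liver microsomes were incubated in duplicate at 37 °C in 100 mM potassium phosphate with 3 mM MgCl2, pH 7.4, without NADPH to detect NADPH-free degradation. Aliquots were taken at 0, 10, 20, 40 and 60 min and quenched in ice-cold methanol containing an internal standard, then held at least 10 min at -20 °C before water was added. Half-life was taken from compound depletion.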

[24] = Intrinsic clearance in human liver microsomes in presence of NADPH by LC-MS/MS analysis; type: ADME, microsome; conditions: read-out: CLH
In short: (§3)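 Human liver microsomal protein was incubated in duplicate at 37 °C in 100 mM potassium phosphate, 2 mM NADPH, 3 mM MgCl2, pH 7.4. Samples were taken at 0, 10, 20, 40 and 60 min and stopped with ice-cold methanol containing an internal standard. Half-life was derived from depletion. CLint = ln(2)/(T1/2 × microsomal protein concentration).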

[25] = Half life in human liver microsomes in presence of NADPH by LC-MS/MS analysis; type: ADME, microsome; conditions: liver microsomes; in short: as §3

| SMILES | MBC (Staphylococcus aureus [2]) [µg/mL] | MIC (Staphylococcus aureus [3]) [µg/mL] | MIC (Staphylococcus aureus [4]) [µg/mL] | MBC (Staphylococcus aureus [6]) [µg/mL] | MBC (Staphylococcus aureus [7]) [µg/mL] | MBC (Staphylococcus aureus [8]) [µg/mL] | MIC (Staphylococcus aureus [9]) [µg/mL] | MBC (Staphylococcus aureus [10]) [µg/mL] | MBC (Staphylococcus aureus [18]) [µg/mL] | also measured |
| --- | --- | --- | --- | --- | --- | --- | --- | --- | --- | --- |
| Cc1nc(-c2ccc(-c3ccccc3)cc2)sc1-c1cnc(NN)s1 | > 64 | 16 (≈ 43.9 µM) | 16 (≈ 43.9 µM) | > 64 | > 64 | 16 (≈ 43.9 µM) | 16 (≈ 43.9 µM) | 64 (≈ 176 µM) |  | MIC (Staphylococcus aureus [1]): 8 µg/mL (≈ 21.9 µM); MIC (Staphylococcus aureus [5]): 8 µg/mL (≈ 21.9 µM) |
| CN[C@H](CC(C)C)C(=O)N[C@H]1C(=O)N[C@@H](CC(N)=O)C(=O)N[C@H]2C(=O)N[C@H]3C(=O)N[C@H](C(=O)N[C@H](C(=O)O)c4cc(O)cc(O)c4-c4cc3ccc4O)[C@H](O)c3ccc(c(Cl)c3)Oc3cc2cc(c3O[C@@H]2O[C@H](CO)[C@@H](O)[C@H](O)[C@H]2O[C@H]2C[C@](C)(N)[C@H](O)[C@H](C)O2)Oc2ccc(cc2Cl)[C@H]1O [VANCOMYCIN] |  | ≥ 512 |  |  |  | > 512 |  |  |  | Activity (Staphylococcus aureus [11]): inactive; Time (Staphylococcus aureus [12]): 24 h; inhibition (Staphylococcus aureus [13]): Active; MIC (Staphylococcus aureus [14]): > 512 µg/mL; Activity (Staphylococcus aureus [15]): inactive |
| Cc1nc(-c2ccc(-c3ccccc3)cc2)sc1-c1cnc(N)s1 | > 64 | > 64 | > 64 |  |  | > 64 | > 64 | > 64 |  |  |
| Cc1onc(-c2ccccc2)c1C(=O)N[C@@H]1C(=O)N2[C@@H]1SC(C)(C)[C@@H]2C(=O)O |  |  |  |  |  |  |  |  |  | inhibition (Bacillus subtilis [16]): Active; inhibition (Bacillus subtilis [17]): Active |
| Cc1nc(-c2ccc(-c3ccccc3)cc2)sc1-c1cnc(NC(=N)N)s1 | 16 (≈ 40.9 µM) | 8 (≈ 20.4 µM) | 8 (≈ 20.4 µM) |  |  | 8 (≈ 20.4 µM) | 16 (≈ 40.9 µM) | 16 (≈ 40.9 µM) | 32 (≈ 81.7 µM) | MIC (Staphylococcus aureus [14]): 8 µg/mL (≈ 20.4 µM); MBC (Staphylococcus aureus [19]): 8 µg/mL (≈ 20.4 µM); MIC (Staphylococcus aureus [20]): 16 µg/mL (≈ 40.9 µM) |
| CCCCc1ccc(-c2nc(C)c(-c3cnc(-c4cccnc4)s3)s2)cc1 | 16 (≈ 40.9 µM) | > 64 | 16 (≈ 40.9 µM) |  |  | > 64 | 16 (≈ 40.9 µM) | 16 (≈ 40.9 µM) | 32 (≈ 81.7 µM) | MIC (Staphylococcus aureus [14]): > 64 µg/mL; MBC (Staphylococcus aureus [19]): > 64 µg/mL; MIC (Staphylococcus aureus [20]): 16 µg/mL (≈ 40.9 µM) |
| CC(=O)NC[C@H]1CN(c2ccc(N3CCOCC3)c(F)c2)C(=O)O1 [LINEZOLID] | 32 (≈ 94.9 µM) |  |  | 16 (≈ 47.4 µM) | 32 (≈ 94.9 µM) | 16 (≈ 47.4 µM) |  | 16 (≈ 47.4 µM) | 32 (≈ 94.9 µM) | MBC (Staphylococcus aureus [19]): 8 µg/mL (≈ 23.7 µM) |
| Cc1nc(-c2ccc3ccccc3c2)sc1-c1cnc(N)s1 | > 64 | > 64 | > 64 |  |  | > 64 | > 64 | > 64 |  |  |
| Cc1nc(-c2ccc3ccccc3c2)sc1-c1cnc(NN)s1 | > 64 | 16 (≈ 47.3 µM) | 16 (≈ 47.3 µM) | > 64 | > 64 | 16 (≈ 47.3 µM) | 16 (≈ 47.3 µM) | 64 (≈ 189 µM) |  | MIC (Staphylococcus aureus [1]): 8 µg/mL (≈ 23.6 µM); MIC (Staphylococcus aureus [5]): 8 µg/mL (≈ 23.6 µM) |
| CCCCc1ccc(-c2nc(C)c(-c3cnc(NN)s3)s2)cc1 | 16 (≈ 46.4 µM) | > 64 | 16 (≈ 46.4 µM) |  |  | > 64 | 16 (≈ 46.4 µM) | 16 (≈ 46.4 µM) | 32 (≈ 92.9 µM) | MIC (Staphylococcus aureus [20]): 16 µg/mL (≈ 46.4 µM) |
| Cc1nc(-c2ccc3ccccc3c2)sc1-c1cnc(-c2cccnc2)s1 | > 64 | 16 (≈ 41.5 µM) | 16 (≈ 41.5 µM) | > 64 | > 64 | 16 (≈ 41.5 µM) | 16 (≈ 41.5 µM) | 64 (≈ 166 µM) |  | MIC (Staphylococcus aureus [1]): 8 µg/mL (≈ 20.8 µM); MIC (Staphylococcus aureus [5]): 8 µg/mL (≈ 20.8 µM) |
| N[C@@H]1CONC1=O |  |  |  |  |  |  |  |  |  | inhibition (Bacillus subtilis [21]): Active; inhibition (Bacillus subtilis [22]): Active |
| Cc1nc(-c2ccc(-c3ccccc3)cc2)sc1-c1cnc(-c2cccnc2)s1 | > 64 | 16 (≈ 38.9 µM) | 16 (≈ 38.9 µM) | > 64 | > 64 | 16 (≈ 38.9 µM) | 16 (≈ 38.9 µM) | 64 (≈ 156 µM) |  | MIC (Staphylococcus aureus [1]): 8 µg/mL (≈ 19.4 µM); MIC (Staphylococcus aureus [5]): 8 µg/mL (≈ 19.4 µM) |
| CCCCc1ccc(-c2nc(C)c(/C(C)=N/NC(=N)N)s2)cc1 |  |  |  |  |  |  |  |  |  | t1/2 [23]: > 240 min; microsomal CLint [24]: 80.3 µL/min/mg; half-life [25]: 28.8 min |
| CCCCc1ccc(-c2nc(C)c(-c3cnc(NC(=N)N)s3)s2)cc1 | 16 (≈ 43.1 µM) | 8 (≈ 21.5 µM) | 16 (≈ 43.1 µM) |  |  | 8 (≈ 21.5 µM) | 16 (≈ 43.1 µM) | 16 (≈ 43.1 µM) | 32 (≈ 86.1 µM) | MIC (Staphylococcus aureus [14]): 8 µg/mL (≈ 21.5 µM); MBC (Staphylococcus aureus [19]): 8 µg/mL (≈ 21.5 µM); MIC (Staphylococcus aureus [20]): 16 µg/mL (≈ 43.1 µM) |
| CCCCc1ccc(-c2nc(C)c(-c3cnc(N)s3)s2)cc1 | > 64 | > 64 | > 64 |  |  | > 64 | > 64 | > 64 |  |  |
